pEC50, pIC50: −log10 of the molar value.
How the values were obtained:
[1] = test system: Mammalian orthoreovirus 1; test: Antiviral activity against Reovirus-1 infected in african green monkey Vero cells assessed as inhibition of virus-induced cytopathogenicity after 4 days; format: functional, organism-based; settings: Mammalian orthoreovirus 1, Vero, 96 h
In short: (§1)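 Confluent HEL, Vero or HeLa monolayers were inoculated with 100 CCID50 of virus in the presence of varying concentrations of compound. Cytopathicity was scored when it reached completion in untreated, virus-infected control cultures.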

[2] = test system: Respiratory syncytial virus; test: Antiviral activity against Respiratory syncytial virus infected in human HeLa cells assessed as inhibition of virus-induced cytopathogenicity after 4 days; format: functional, organism-based; settings: 96 h; in short: as §1
[3] = test system: Human immunodeficiency virus 2; test: Antiviral activity against HIV2 infected in human CEM cells assessed as inhibition of virus-induced cytopathic effect after 4 days; format: functional, organism-based; settings: Human immunodeficiency virus 2, CCRF-CEM, 96 h
In short: (§2)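 CEM T-lymphocytes (~3 × 10^5 cells/ml) were infected with HIV-1 IIIB or HIV-2 ROD at ~100 CCID50, then immediately plated with a range of compound concentrations. Giant cell formation was scored microscopically after 4 days at 37 °C. Cytostatic activity was tested in parallel in uninfected CEM cells.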

[4] = test system: Human immunodeficiency virus 1; test: Antiviral activity against HIV1 infected in human CEM cells assessed as inhibition of virus-induced cytopathic effect after 4 days; format: functional, organism-based; settings: Human immunodeficiency virus 1, CCRF-CEM, 96 h; in short: as §2
Nucleic Acid [5] = test: Binding affinity to calf thymus DNA after 5 mins by spectrofluorometric analysis; format: nucleic-acid assay; settings: Bos taurus
In short: (§3)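 Steady-state fluorescence titration at ambient temperature: compound held at 30 μM while DNA was varied (0.3–70 μM), working solutions diluted in methanol. Excitation 320 nm, emission 380 nm, slit 5 nm. Log K was calculated from quenching of the 380 nm emission.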

Plasmodium falciparum [6] = test: Antiplasmodial activity chloroquine-resistant Plasmodium falciparum K1 infected in human A+ erythrocytes assessed as inhibition of [3H]-hypoxanthine incorporation after 24 hrs by scintillation counting; format: functional, organism-based
Plasmodium falciparum [7] = test: Resistant factor, ratio of IC50 for chloroquine-resistant Plasmodium falciparum K1 to IC50 for chloroquine-sensitive Plasmodium falciparum 3D7; format: functional
In short: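 Resistance factor computed as IC50 against K1 divided by IC50 against 3D7, both from the [3H]hypoxanthine incorporation assay.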

Influenza A virus = test: Antiviral activity against Influenza A virus H3N2 infected in MDCK cells assessed as reduction visual scoring of virus-induced cytopathogenicity after 4 days; format: functional, organism-based; settings: 96 h
In short: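 MDCK monolayers infected with 100 CCID50 of influenza A (H1N1 or H3N2) or influenza B, with varying compound concentrations. Cytopathicity read when untreated infected controls reached complete CPE.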

Human betaherpesvirus 5 = test: Antiviral activity against Human cytomegalovirus Davis infected in HEL cells assessed as inhibition of virus plaque formation after 4 days; format: functional, organism-based; settings: Human betaherpesvirus 5, Davis, 96 h
Human respirovirus 3 = test: Antiviral activity against Parainfluenza-3 virus infected in african green monkey Vero cells assessed as inhibition of virus-induced cytopathogenicity after 4 days; format: functional, organism-based; settings: Human respirovirus 3, Vero, 96 h; in short: as §1
[8] = test system: Vesicular stomatitis virus; test: Antiviral activity against Vesicular stomatitis virus infected in HEL cells assessed as inhibition of virus-induced cytopathogenicity after 4 days; format: functional, organism-based; settings: 96 h
In short: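 Confluent HEL or HeLa monolayers infected with 100 CCID50 of virus in the presence of varying compound concentrations.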

Influenza B virus = test: Antiviral activity against Influenza B virus infected in MDCK cells assessed as inhibition of virus-induced cytopathogenicity after 4 days by colorimetric formazan-based MTS assay; format: functional, organism-based; settings: 96 h
Plasmodium falciparum [9] = test: Ratio of chloroquine IC50 to compound IC50 for chloroquine-sensitive Plasmodium falciparum K1; format: functional
[10] = Inhibition of beta-hematin formation assessed as Ferriprotoporphyrin IX biomineralisation after 24 hrs; format: functional
In short: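 Hemin (0.5 mg/ml in DMSO) was mixed with 0.5 M sodium acetate pH 4.4 and compound, then incubated for 24 h at 37 °C. The pellet was washed with DMSO to remove unreacted hemin and dissolved in 0.1 N NaOH, with A405 read. Percent inhibition was taken versus solvent control, and IC50 by curve fitting.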

Plasmodium falciparum [11] = test: Ratio of chloroquine IC50 to compound IC50 for chloroquine-sensitive Plasmodium falciparum 3D7; format: functional
Nucleic Acid [12] = test: Binding affinity to Escherichia coli pUC18 DNA by spectrofluorometric analysis; format: nucleic-acid assay; in short: as §3

Row | SMILES | pEC50 [1] | pEC50 [2] | pEC50 [3] | pEC50 [4] | log Ks (Nucleic Acid [5]) | pIC50 (Plasmodium falciparum [6]) | Ratio IC50 (Plasmodium falciparum [7]) | pEC50 (Influenza A virus) | pEC50 (Human betaherpesvirus 5) | pEC50 (Human respirovirus 3) | pEC50 [8] | pEC50 (Influenza B virus) | Ratio IC50 (Plasmodium falciparum [9]) | pIC50 [10] | inhibition [10] | Ratio IC50 (Plasmodium falciparum [11]) | log Ks (Nucleic Acid [12])
1 | CCOC(=O)c1c(C)nc(NCCCCNc2ccnc3cc(Cl)ccc23)nc1-c1ccccc1 | < 4.00 | < 4.00 | < 5.70 | < 5.70 | 4.67 | 7.58 | 0.129 | < 6.80 | 5.84 | < 4.00 | < 4.00 | < 6.80 |  |  |  |  | 
2 | Cc1nc(NCCCCNc2ccnc3cc(Cl)ccc23)nc(-c2ccccc2[N+](=O)[O-])c1C(=O)OC(C)C | < 4.70 | < 4.70 | < 5.70 | < 5.70 | 3.39 | 8.44 | 0.2 | < 6.10 | < 5.40 | < 4.70 | < 5.40 | < 6.10 | 56 | 5.70 | Dose-dependent effect | 56 | 5.27

Reference: ChEMBL document CHEMBL2021854, “2-Aminopyrimidine based 4-aminoquinoline anti-plasmodial agents. Synthesis, biological activity, structure-activity relationship and mode of action studies” (Eur J Med Chem, 2012)
